From PubChem
This is a sample that favours compounds with a hit; in the whole collection about 4.9% have one here.
STAT1 inh = reduces IFN-gamma driven STAT1 reporter signal; NIH 3T3 STAT1-luciferase reporter, luminescence; inhibition, % at 5.5 µM; hit rate 0.35% among 200,000; AID 920;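 active means inhibition above a set limit, the mean inhibition across all tested compounds plus 3 SD, cut at about 34% in these data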;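 further: 0% = IFN-gamma with DMSO and 100% = IFN-gamma with 300 µM nifuroxazide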
STAT3 inh = inhibitors of IL-6 induced STAT3 signaling; hit rate 0.89% among 190,000; AID 862; U3A cells, IL-6 STAT3-luciferase reporter, luminescence; host cell line lacks STAT1; inhibition, % at 5.5 µM;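 active means inhibition above the mean inhibition across all screened compounds plus 3 SD, cut at about 44% in these data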;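 further: 0% = DMSO only wells and 100% = 100 µM nifuroxazide control wells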
NF-kB neuron act = compounds increasing NF-kB expression in human neuronal cells; NF-kB reporter expression; stronger effect = higher value; fold change at 12.5 µM; hit rate 1.6% among 190,000; in the data active means fold change above about 3.3
STAT1 act = activators of IFN-gamma induced STAT1 signaling; NIH 3T3 STAT1-luciferase reporter, luminescence; 100% = IFN-gamma alone, no compound; hit rate 2.6% among 200,000; activation (% of control), % at 5.5 µM;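 active means activation above the screen-wide mean activation plus 3 SD, cut at about 130% in these data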;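 further: raw ratio to IFN-gamma control signal so 100% means no change and 0% no light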
APP 5'UTR act = activates APP 5'UTR luciferase reporter; SH-SY5Y APP 5'UTR luciferase reporter, luminescence; zero percent = DMSO vehicle wells; activation, % at 2 µM; hit rate 1% among 190,000;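 active means activation above a set limit, based on mean plus 3 SD of controls, cut at about 140% in these data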
STAT3 act = activators of IL-6 induced STAT3 signaling | U3A cells, IL-6 STAT3-luciferase reporter, luminescence; 100% = signal with IL-6 EC80 alone | activation (% of control), % at 5.6 µM | hit rate 0.91% among 190,000;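 active means activation above the screen-wide mean of compound activation plus 3 SD, cut at about 130% in these data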;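 further: 0% = background luminescence of wells with medium and substrate only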
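system = STAT3-luciferase reporter U3A cells | reagent = IL-6 stimulus at 33 ng/mL final | timing = 1 h compound pre-exposure, 6 h IL-6 stimulation, 37 °C | measured by = luminescence | evaluation = % activation versus median of IL-6-stimulated wells | control set = IL-6-only wells as 100% reference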
* = called active by the depositor.

SMILES	STAT1 inh	STAT3 inh	NF-kB neuron act	STAT1 act	APP 5'UTR act	STAT3 act
CC(C)c1ccc(NC(=S)NNC(=O)c2cccnc2)cc1	-18	0	1.6	116	12	105
COc1ccc(NC(=O)/C(Cl)=C(/Cl)S(=O)(=O)Cc2ccc(C)cc2)cn1	-37	-7	0.17	133*	-86	111
Cc1ccccc1Nc1nnc(SCC2CCCCO2)s1 (configuration not stated)	-30	-2	6.1*	129*	146*	100
O=C(NCc1nnc(SCC(=O)N2CCOCC2)o1)c1ccccc1F	0	9	1.4	100	-11	96
c1ccc(-c2noc(-c3ccc4c(c3)OCO4)n2)nc1	54*	107*	0.68	49	-30	12
CCN1CCc2nc(NC(=O)c3ccccc3)sc2C1	-51	5	0.4	147*	116	101
CN1CCCCCC1C(=O)N1CCC(N2CCC(C(=O)N3CCOCC3)CC2)CC1 (configuration not stated)	-6	1	1	104	11	104
CCCC(=O)Nc1ccc(C#Cc2ccccc2)cc1	-44	-43	2.9	140*	121	146*
O=C(Cn1cnc2ccccc2c1=O)Nc1ccc(N2CCOCC2)cc1	-3	-1	0.98	101	0	107
CN(C)/C=C/C(=O)c1ccc(Cl)cc1Cl	-7	-3	0.9	103	6	106
O=C(CNC1CCCCC1)Nc1cc(S(=O)(=O)N2CCOCC2)ccc1Cl	11	4	1.3	90	8	97
COc1ccccc1C1=NN(C2=NN=C(N)Cc3ncnn32)C(O)(C(F)(F)F)C1 (configuration not stated)	9	10	1.1	93	-4	95
CNc1ccc(/C=C(\C#N)c2ccccn2)cc1[N+](=O)[O-]	-42	4	1.8	139*	125	99
CCOC(=O)CC(=O)CSc1nc2ccc(C)cc2cc1C#N	-40	-6	8.3*	137*	32	110
COc1cccc(C(=O)N2C(C(=O)O)CSC2c2ccccc2Cl)c1 (configuration not stated)	-2	-1	1	102	-15	100
O=C(N/C(=C/C=C/c1ccccc1)C(=O)N1CCOCC1)c1ccccc1Br	2	11	1.1	98	16	101
COc1ccc2c(c1)CCc1c(C(=O)N(C)c3ccccc3)noc1-2	-34	4	2.1	129*	72	105
Cc1ccc(C)c(NC(=S)N(Cc2cccc(Br)c2)CC2CCC(C(=O)O)CC2)c1 (configuration not stated)	-6	1	1.2	105	22	101
Cc1cc(C)c2c(N)c(C(=O)Nc3nccs3)sc2n1	48*	58*	3	55	124	54
CC1CN(C(=O)/C(C#N)=C2\N=C(NC(=O)c3ccccc3Cl)c3ccccc32)CC(C)O1 (configuration not stated)	5	8	1.2	98	-2	92
Cc1ccc2c(CSc3nc4nc(C)cc(C)n4n3)cc(=O)oc2c1	12	-13	1	89	14	113
CCc1ccc2nc3nc(C)cc(C)c3c(N)c2c1	-39	-5	1.7	136*	18	109
C/C=C/COC(=O)c1[nH]c2c(c1C)C(=O)CC(c1ccco1)C2 (configuration not stated)	15	3	1.9	87	-95	102
CCOc1ccc(-n2c(SCC(N)=O)nc3c([nH]c4ccccc43)c2=O)cc1	6	-37	1	94	9	134*
COc1cc2[nH]c3c(=O)n4c(nc3c2cc1OC)SCCC4	48*	77*	0.89	56	22	36
SMILES	STAT1 inh	STAT3 inh	NF-kB neuron act	STAT1 act	APP 5'UTR act	STAT3 act
O=C(/C=C/c1ccccc1)Nc1ncn[nH]1	18	23	0.74	84	-11	89
O=C(O)C1CC=CCC1C(=O)NC1CCCCC1 (configuration not stated)	-4	6	1.1	102	-8	98
COc1ccc(-c2cc(-c3cc(C)ccc3O)[nH]n2)cc1	-53	-42	18*	146*	62	140*
Cc1cccn2cc(-c3ccccc3)nc12	-41	14	4.3*	138*	154*	93
O=C1SC(SC(=Nc2ccccc2)Nc2ccccc2)C(=O)N1c1ccccc1 (configuration not stated)	-42	16	1.9	138*	18	93
C/C(=N\Nc1cccc2cccnc12)c1ccc(C)cc1	-44	-5	4.2*	137*	137*	109
O=C(N/N=C/c1cccs1)C(=O)Nc1cccc(Cl)c1	-11	19	1.2	110	-6	85
O=C(COC(=O)CCc1c[nH]c2ccccc12)NCc1ccc2c(c1)OCO2	6	3	1.1	94	13	99
CC(C)(C)c1ccc(C(=O)Nc2cccc([N+](=O)[O-])c2)cc1	-34	-4	7.6*	135*	137*	102
